The IC50 is the concentration that gives 50% inhibition. Higher therefore signals lower potency.

These results are taken from ChEMBL document CHEMBL2021907, “Amyrisins A-C, O-prenylated flavonoids from Amyris madrensis” (J Nat Prod, 2012).

Activity calls are given as the source filed them. The rule behind the calls is not given here.

For test [1], the system named is PC-3. The test is described as follows: Cytotoxicity against human PC3 cells at 50 uM after 48 hrs by SRB assay. The test is classed as functional, cell-based. In short, it runs like this:
(§1)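 SRB assay over 48 h, with a concentration range up to 50 μM, in cells pre-plated at set densities. PC-3 cells were grown in RPMI 1640 with 10% FBS and 50 µg/mL gentamicin. DU 145 cells were grown in Richter's IMEM with 10% FBS and 25 µg/mL gentamicin. The IC50 is the 50% growth-inhibition concentration, averaged over two independent triplicate experiments.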
In general terms: The SRB assay estimates cell density from bound dye.

The next test is filed under the species Homo sapiens. In words: Disruption of microtubules in human MDA-MB-435 after 1 hr by immunoblotting technique. In general terms: A western blot detects proteins with antibodies after separation by electrophoresis.
Another test concerns DU-145. In words: Cytotoxicity against human DU145 cells after 48 hrs by SRB assay. The test is classed as functional, cell-based. The conditions noted are these: DU-145, 48 h. In short, it runs like this: as §1
Test [2] relates to PC-3. In words: Cytotoxicity against human PC3 cells after 48 hrs by SRB assay. The test is classed as functional, cell-based. The following applies: PC-3, 48 h. The method in brief: as §1
In test [3] the test system is PC-3. The test is described as follows: Effect on cell cycle distribution in human PC3 cells at 50 uM after 18 hrs by flow cytometry. It is filed as functional, cell-based. On the technique in general: In flow cytometry, cells or beads pass a laser one at a time.

`COc1c(O)cc2oc(-c3ccc(OCC=C(C)C)cc3)cc(=O)c2c1O`: the result with PC-3 [1] and in the test listed under Homo sapiens was inactive.
With `C=C(C)C(O)COc1ccc(-c2cc(=O)c3c(O)c(OC)c(O)cc3o2)cc1` (stereo unspecified) [AMYRISIN B], in the test filed under Homo sapiens, the outcome was inactive. For the same compound, the IC50 in the test with DU-145 and with PC-3 [2] was 17.5 µM each time.
For the compound `O=C1OC[C@@H]2Cc3cc4c(cc3[C@@H](c3ccc5c(c3)OCO5)[C@@H]12)OCO4` [POLYGAMAIN], the result in the test filed under Homo sapiens was Active. Further, half-maximal inhibition in the test on PC-3 [2] (IC50) was put at 0.0706 µM.
For `COc1cc(-c2cc(=O)c3c(O)c(OC)c(O)cc3o2)ccc1OCC=C(C)C` [AMYRISIN C], the result in the test listed under Homo sapiens and with PC-3 [3] was inactive. The IC50 in the test on DU-145 and in the test with PC-3 [2] was 23 µM in each case.
